In ChEMBL document CHEMBL3864163, “I. Discovery of a novel series of CXCR3 antagonists. Multiparametric optimization of N,N-disubstituted benzylamines” (Bioorg Med Chem Lett, 2016) one finds Stability, Papp and IC50 data, which are given here for 41 molecules.

Structures are written as SMILES.

A short description of data set [1]: Metabolic stability in human liver microsomes assessed as parent compound remaining in presence of NADPH by LC-MS/MS method. Type of data set: ADME. The procedure, abridged: (§1)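 Compound incubated with liver microsomes (human or mouse) plus NADPH at 37 °C. Loss of parent was followed by LC-MS-MS and reported as percent. Stability bands: low <40%, medium 40–60%, high >60%.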

Data set [2] can be described thus: Apparent permeability across human Caco2 cells after 2 hrs by LC-MS method. Type of data set: ADME, cell-based. The following applies: Caco-2. The essentials:
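Caco-2 monolayers checked for integrity, then dosed alongside high- and low-permeability controls. Apical and basal samples taken at 2 h. Four transport conditions: A-B at pH 6.5/7.4 (0% or 0.5% BSA apical, 5% BSA basal), and A-B and B-A at pH 7.4/7.4 (0.5% BSA both sides). Compound quantified by LC/MS. Rapid transport defined as Papp >20 nm/s.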

Data set [3] can be described thus: Metabolic stability in mouse liver microsomes assessed as parent compound remaining in presence of NADPH by LC-MS/MS method. Type of data set: ADME. The procedure, abridged: as §1
The target of data set [4] is T1, C-X-C chemokine receptor type 3 (Homo sapiens, UniProt P49682).
T1 sequence (P49682 whole entry): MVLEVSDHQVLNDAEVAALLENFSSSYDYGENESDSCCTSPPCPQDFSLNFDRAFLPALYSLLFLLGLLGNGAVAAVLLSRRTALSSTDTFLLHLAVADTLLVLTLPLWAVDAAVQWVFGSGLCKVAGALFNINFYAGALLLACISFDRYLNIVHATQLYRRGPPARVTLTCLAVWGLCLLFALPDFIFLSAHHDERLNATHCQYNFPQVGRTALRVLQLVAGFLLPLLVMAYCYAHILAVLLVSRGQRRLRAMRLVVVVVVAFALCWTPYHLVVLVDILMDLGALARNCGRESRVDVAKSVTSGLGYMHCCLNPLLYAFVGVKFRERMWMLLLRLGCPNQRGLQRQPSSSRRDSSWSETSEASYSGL
Briefly: Displacement of [125I]-CXCL10 from human recombinant CXCR3 transfected in Flp-In-CHO cell membranes after 60 mins by gamma counting method.

For `COc1cc(CN(Cc2ccc(/C=C/C(=O)O)cc2)C(C)c2ccc3c(c2)CCO3)ccc1OCCN1C(=O)CCC1=O` (centres undefined), the Stability is given as 84% in data set [1] and 87% in data set [3]. Moreover, in data set [2], the Papp at 2 h was 1.34 ×10⁻⁶ cm/s. The IC50 in data set [4] was found to be 138 nM.

For `CCCC(NCc1ccc(OCCN2C(=O)CCC2=O)c(OC)c1)c1ccc2c(c1)CCO2` (centres undefined), in data set [4], the IC50 was found to be 1200 nM.

Turning to `CCC(c1ccc2c(c1)CCO2)N(CC)Cc1ccc(OCCN2C(=O)CCC2=O)c(OC)c1` (centres undefined), the Stability in data set [1] and in data set [3] was 5% throughout. Besides, the IC50 in data set [4] amounted to 110 nM.

`COc1cc(CN(CCO)C(C)c2ccc3c(c2)CCO3)ccc1OCCN1C(=O)CCC1=O` (centres undefined): the values for the Stability in data set [1] and in data set [3] were 3% and 4%, respectively. Besides, the IC50 in data set [4] stood at 82 nM.

`COc1cc(CNCc2ccc3c(c2)CCO3)ccc1OCCN1C(=O)CCC1=O`: the Stability in data set [1] is 61%; in data set [3] it was 67%. Besides, the IC50 in data set [4] stood at 290 nM.

Consider `COc1cc(CN(C[C@H]2CC[C@H](C(=O)OC)CC2)[C@H]2CCc3cc(Cl)ccc32)ccc1OCCN1C(=O)CCC1=O`, for which the IC50 in data set [4] was 840 nM.

With `COc1cc(CN(Cc2ccc3c(c2)CCO3)C(C)c2ccc3c(c2)CCO3)ccc1OCCN1C(=O)CCC1=O` (centres undefined), the results for the Stability in data set [1] and in data set [3] were 28% and 24%, respectively. Moreover, the IC50 in data set [4] was 340 nM.

`CCC(NCc1ccc(OCCN2C(=O)CCC2=O)c(OC)c1)c1ccc2c(c1)CCO2` (centres undefined): in data set [4], the IC50 is 1060 nM.

In the case of `Cc1cc(CN(C)C(C)c2ccc3c(c2)CCO3)ccc1OCCN1C(=O)CCC1=O` (centres undefined), the Stability in data set [1] is on record as 29%; in data set [3], 19%. Also, the IC50 in data set [4] was determined as 230 nM.

With `COc1cc(CN(CC2CCCCC2)C(C)c2ccc3c(c2)CCO3)ccc1OCCN1C(=O)CCC1=O` (centres undefined), the results for the Stability in data set [1] and in data set [3] were 35% and 27%, respectively. Further, the half-inhibitory concentration (IC50) in data set [4] was 52 nM.

Turning to `COc1cc(CN(Cc2ccc(C(=O)O)cc2)C(c2ccc3c(c2)CCO3)C2CCCC2)ccc1OCCN1C(=O)CCC1=O` (centres undefined), the Stability in data set [1] is reported as 52%. Moreover, in data set [4], the 50% inhibitory concentration (IC50) came out at 4200 nM.

On to `COc1cc(CN(CCCC(=O)O)C(c2ccc3c(c2)CCO3)C2CCCC2)ccc1OCCN1C(=O)CCC1=O` (centres undefined), for which the Stability in data set [1] came to 92%; in data set [3], 94%. Also, the Papp at 2 h in data set [2] worked out at 3.21 ×10⁻⁶ cm/s. In addition, the IC50 in data set [4] amounted to 382 nM.

As for `COc1cc(CN(C[C@H]2CC[C@H](C(=O)O)CC2)[C@@H]2CCc3cc(Cl)ccc32)ccc1OCCN1C(=O)CCC1=O`, the Stability stood at 54% in data set [1] and 55% in data set [3]. The apparent permeability coefficient (Papp) at 2 h in data set [2] amounted to 6.62 ×10⁻⁶ cm/s.

`COc1cc(CN(C)C(C)c2ccc3c(c2)CCO3)ccc1OCCN1C(=O)CN(C)C1=O` (centres undefined): the Stability in data set [1] was found to be 28%; in data set [3], 26%. Moreover, in data set [4], the IC50 worked out at 202 nM.

Turning to `COc1cc(CN(Cc2cccnc2)C(C)c2ccc3c(c2)CCO3)ccc1OCCN1C(=O)CCC1=O` (centres undefined), the Stability in data set [1] is given as 19%; in data set [3], 29%. The IC50 in data set [4] was 190 nM.

For `COc1cc(CN(CCN)C(C)c2ccc3c(c2)CCO3)ccc1OCCN1C(=O)CCC1=O` (centres undefined), the Stability in data set [1] is given as 48%; in data set [3], 13%. In data set [4], the IC50 turned out to be 2200 nM.

As for `CCC(c1ccc2c(c1)CCO2)N(Cc1ccc(OCCN2C(=O)CCC2=O)c(OC)c1)CC(C)C` (centres undefined), the Stability in data set [1] and in data set [3] was 19% throughout. Further, in data set [4], the IC50 amounted to 38 nM.

On to `COc1cc(CN(Cc2ccc(C(=O)O)cc2)[C@H](C)c2ccc(Cl)cc2)ccc1OCCN1C(=O)CCC1=O`, for which the Stability in data set [1] is reported as 98%; in data set [3], 100%. Besides, the Papp at 2 h in data set [2] came out at 3.7 ×10⁻⁶ cm/s. Also, in data set [4], the IC50 came to 345 nM.

For the molecule `COc1cc(CNC(C)(C)c2ccc3c(c2)CCO3)ccc1OCCN1C(=O)CCC1=O`, the IC50 in data set [4] came out at 780 nM.

With `COc1cc(CN(C[C@H]2CC[C@H](C(=O)O)CC2)[C@H]2CCc3cc(Cl)ccc32)ccc1SCCN1C(=O)CCC1=O`, the figures for the Stability in data set [1] and in data set [3] were 15% and 3%, respectively. Besides, the Papp at 2 h in data set [2] was determined as 7.24 ×10⁻⁶ cm/s.

As to `COc1cc(CN(CC23CCC(C(=O)O)(CC2)CC3)C(C)c2ccc3c(c2)CCO3)ccc1OCCN1C(=O)CCC1=O` (centres undefined), the Stability in data set [1] amounted to 71%; in data set [3], 79%. Besides, in data set [2], the Papp at 2 h is 6.56 ×10⁻⁶ cm/s. Also, in data set [4], the IC50 is 225 nM.

For the molecule `COc1cc(CN(CC(C)O)C(C)c2ccc3c(c2)CCO3)ccc1OCCN1C(=O)CCC1=O` (centres undefined), the results for the Stability in data set [1] and in data set [3] were 2% and 0%, respectively. In addition, in data set [4], the concentration for half-maximal inhibition (IC50) is 77 nM.

Regarding `COc1cc(CN(C)[C@@H](C)c2ccc3c(c2)CCO3)ccc1OCCN1C(=O)CCC1=O`, the IC50 in data set [4] amounted to 154 nM.

On to `COc1cc(CN(Cc2ccc(F)cc2)C(C)c2ccc3c(c2)CCO3)ccc1OCCN1C(=O)CCC1=O` (centres undefined), for which the Stability came out at 24% in data set [1] and 19% in data set [3]. For the same molecule, the IC50 in data set [4] came to 97 nM.

As to `COc1cc(CNC(c2ccc3c(c2)CCO3)C2CCCC2)ccc1OCCN1C(=O)CCC1=O` (centres undefined), the IC50 in data set [4] turned out to be 3260 nM.

For the molecule `COc1cc(CN(C)C(C)c2ccc3c(c2)CCO3)ccc1OCCN1C(=O)CNC1=O` (centres undefined), the results for the Stability in data set [1] and in data set [3] were 60% and 55%, respectively. In addition, the IC50 in data set [4] was found to be 240 nM.

With `COc1cc(CN(C)C(C)c2ccc3c(c2)CCO3)ccc1OCCN1C(=O)CSC1=O` (centres undefined), the figures for the Stability in data set [1] and in data set [3] were 4% and 7%, respectively. Also, the IC50 in data set [4] amounted to 120 nM.

For `COc1cc(CN(Cc2ccncc2)C(C)c2ccc3c(c2)CCO3)ccc1OCCN1C(=O)CCC1=O` (centres undefined), the Stability is reported as 41% in data set [1] and 42% in data set [3]. Besides, in data set [4], the IC50 amounted to 130 nM.

Take `CCC(c1ccc2c(c1)CCO2)N(Cc1ccc(C(=O)O)cc1)Cc1ccc(OCCN2C(=O)CCC2=O)c(OC)c1` (centres undefined): the values for the Stability in data set [1] and in data set [3] were 60% and 78%, respectively. Besides, in data set [2], the apparent permeability (Papp) at 2 h amounted to 1.46 ×10⁻⁶ cm/s. Further, the IC50 in data set [4] was determined as 160 nM.

In the case of `CC(c1ccc2c(c1)CCO2)N(C)Cc1ccc(OCCN2C(=O)CCC2=O)c(Cl)c1` (centres undefined), the Stability in data set [1] came to 14%; in data set [3], 17%. The IC50 in data set [4] turned out to be 187 nM.

For `COc1cc(CN(CC(C)=O)C(C)c2ccc3c(c2)CCO3)ccc1OCCN1C(=O)CCC1=O` (centres undefined), the Stability was 2% in data set [1] and 0% in data set [3]. For the same molecule, the IC50 in data set [4] came out at 202 nM.

`CCCC(c1ccc2c(c1)CCO2)N(C)Cc1ccc(OCCN2C(=O)CCC2=O)c(OC)c1` (centres undefined): the Stability in data set [1] is given as 9%; in data set [3] it was 8%. In addition, in data set [4], the IC50 was found to be 110 nM.

Consider `COc1cc(CN(Cc2ccc(-c3nnn[nH]3)cc2)C(C)c2ccc3c(c2)CCO3)ccc1OCCN1C(=O)CCC1=O` (centres undefined), for which the results for the Stability in data set [1] and in data set [3] were 51% and 77%, respectively. Besides, in data set [2], the Papp at 2 h amounted to 0.2 ×10⁻⁶ cm/s. In data set [4], the IC50 stood at 126 nM.

As for `COc1cc(CN(C)C(C)c2ccc3c(c2)CCO3)ccc1NCCN1C(=O)CCC1=O` (centres undefined), the half-inhibitory concentration (IC50) in data set [4] came out at 443 nM.

Turning to `COc1cc(CNC(CC(C)C)c2ccc3c(c2)CCO3)ccc1OCCN1C(=O)CCC1=O` (centres undefined), the IC50 in data set [4] was found to be 1800 nM.

Take `COc1cc(CN(CC(C)C)C(C)c2ccc3c(c2)CCO3)ccc1OCCN1C(=O)CCC1=O` (centres undefined): the Stability in data set [1] stood at 2%; in data set [3], 9%. Besides, the IC50 in data set [4] is 55 nM.

As to `COc1cc(CN(C)[C@H](C)c2ccc3c(c2)CCO3)ccc1OCCN1C(=O)CCC1=O`, in data set [4], the IC50 is 790 nM.

Take `COc1cc(CN(C[C@H]2CC[C@H](C(=O)O)CC2)[C@H]2CCc3cc(Cl)ccc32)ccc1CCCN1C(=O)CCC1=O`: the results for the Stability in data set [1] and in data set [3] were 36% and 24%, respectively. For the same molecule, the Papp at 2 h in data set [2] turned out to be 16.5 ×10⁻⁶ cm/s. Also, the IC50 in data set [4] is 1000 nM.

For the molecule `COc1cc(CN(Cc2ccc3c(c2)CCO3)CC(C)C)ccc1OCCN1C(=O)CCC1=O`, the Stability was found to be 7% in data set [1] and 11% in data set [3]. Besides, in data set [4], the IC50 was 70 nM.

For the molecule `COc1cc(CN(C)C(CC(C)C)c2ccc3c(c2)CCO3)ccc1OCCN1C(=O)CCC1=O` (centres undefined), in data set [4], the IC50 is 330 nM.

In the case of `COc1cc(CNC(C)c2ccc3c(c2)CCO3)ccc1OCCN1C(=O)CCC1=O` (centres undefined), the values for the Stability in data set [1] and in data set [3] were 61% and 62%, respectively. Further, the half-maximal inhibitory concentration (IC50) in data set [4] was found to be 607 nM.
